Assay results as given in PMC5974556 (ChemistryOpen, 2018).
≈ marks a conversion by molar mass, not a printed value. Marks after values point to notes of the source that are not given here.

Columns and labels:
[1] = test system: EA.hy926 cells; assay: Mitochondria activity; assay type: cell-based; settings: Homo sapiens, EA.hy 926, 72 h, read-out: EA.hy926 IC50 MTT
Summary of the method: (§1)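 Cells kept in DMEM+glutamax with 1% NEAA, 1% P/S and 10% FBS at 37 °C, 10% CO2. Seeded 2×10^4 per well for 24 h, then exposed 72 h to test compound at various concentrations in serum-free medium, in triplicate. MTT (5 mg/mL in PBS) added for 2 h, formazan dissolved in DMSO, read at 570 nm. IC50 from % survival; doxorubicin control; MTT and SRB data pooled, mean ± SD, n≥6.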

[2] = test system: HepG2 cells; assay: Mitochondria activity; assay type: cell-based; settings: Homo sapiens, HepG2, 72 h, read-out: HepG2 IC50 MTT
Summary of the method: as §1

[3] = Ferric reducing antioxidant power; settings: chemical antioxidant capacity, n=3
Summary of the method: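 FRAP reagent made from acetate buffer, TPTZ in ethanol and FeCl3·6H2O in dilute HCl, mixed 10:1:1, with TPTZ and iron solutions fresh daily. Sample mixed with reagent 1:9, absorbance read at 593 nm after 4 min. Values expressed as Trolox equivalents by linear regression on a Trolox standard curve; α-tocopherol positive control.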

[4] = test system: HT‐29 cells; assay: Protein content; assay type: cell-based; settings: Homo sapiens, HT-29, 72 h, read-out: HT‐29 IC50 SRB
Summary of the method: (§2)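 Seeded 2×10^4 cells per well for 24 h, then treated with or without test compound for three days, in triplicate. Fixed with 50% TCA for 1 h at 4 °C, washed and dried. Stained 30 min at 4 °C with 0.4% sulforhodamine B in 1% acetic acid, rinsed with 1% acetic acid. Dye redissolved in Tris buffer, absorbance read at 490 nm. Doxorubicin control; MTT and SRB data pooled, mean ± SD, n≥6.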

[5] = test system: HT‐29 cells; assay: Mitochondria activity; assay type: cell-based; settings: Homo sapiens, HT-29, 72 h, read-out: HT‐29 IC50 MTT
Summary of the method: as §1

[6] = test system: Caco‐2 cells; assay: Mitochondria activity; assay type: cell-based; settings: Homo sapiens, Caco-2, 72 h, read-out: Caco‐2 IC50 MTT
Summary of the method: as §1

[7] = Water solubility, shake flask method in 0.1 M phosphate buffer pH 6.8; assay type: physicochemical; settings: 37 °C, pH 6.8, aqueous buffer, thermodynamic from solid
Summary of the method: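 Excess solid added to 1 mL sodium phosphate buffer, pH 6.8. Two conditions: 90 min sonication at 37 °C, or 30 min sonication at 37 °C, 23 h shaking at 300 rpm, then 30 min sonication. Centrifuged 14000 rpm for 5 min, filtered (0.2 µm) at 37 °C and diluted in DMSO. Quantified by LC at maximum absorbance against standard curves; independent triplicates.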

[8] = test system: HT‐29 cells; assay: Intracellular ROS; assay type: cell-based; settings: Homo sapiens; for activity at 1 µM: HT-29, read-out: Intracellular ROS, percentage compared to the untreated control cells (ROS/SRB), HT‐29, 1 μM; for activity at 10 µM: HT-29, read-out: Intracellular ROS, percentage compared to the untreated control cells (ROS/SRB), HT‐29, 10 μM
Summary of the method: (§3)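 Cells grown in DMEM+glutamax with 1% NEAA, 1% P/S and 10% FBS at 37 °C, 10% CO2. Seeded at 2×10^4 cells/well for 24 h, then confluent cells were exposed to test compound at 1 or 10 µM in serum-free medium, with NAC as control. Cells were washed, loaded with DCFH-DA for 30 min, then kept 1 h in phenol red-free DMEM. Fluorescence read at ex 485/em 535 nm, normalised to same-well SRB protein (490 nm) and given as % of untreated cells. Mean ± SD, n≥3; two-tailed t-test with unequal variances.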

[9] = test system: EA.hy926 cells; assay: Protein content; assay type: cell-based; settings: Homo sapiens, EA.hy 926, 72 h, read-out: EA.hy926 IC50 SRB
Summary of the method: as §2

[10] = test system: Caco‐2 cells; assay: Protein content; assay type: cell-based; settings: Homo sapiens, Caco-2, 72 h, read-out: Caco‐2 IC50 SRB
Summary of the method: as §2

[11] = test system: HepG2 cells; assay: Intracellular ROS; assay type: cell-based; settings: Homo sapiens; for activity at 1 µM: HepG2, read-out: Intracellular ROS, percentage compared to the untreated control cells (ROS/SRB), HepG2, 1 μM; for activity at 10 µM: HepG2, read-out: Intracellular ROS, percentage compared to the untreated control cells (ROS/SRB), HepG2, 10 μM
Summary of the method: as §3

[12] = test system: Caco‐2 cells; assay: Intracellular ROS; assay type: cell-based, human; settings: protein content normalization, mean±SD, n≥3
Summary of the method: as §3

[13] = test system: HepG2 cells; assay: Protein content; assay type: cell-based; settings: Homo sapiens, HepG2, 72 h, read-out: HepG2 IC50 SRB
Summary of the method: as §2

[14] = test system: EA.hy926 cells; assay: Intracellular ROS; assay type: cell-based; settings: Homo sapiens; for activity at 1 µM: EA.hy 926, read-out: Intracellular ROS, percentage compared to the untreated control cells (ROS/SRB), EA.hy926, 1 μM; for activity at 10 µM: EA.hy 926, read-out: Intracellular ROS, percentage compared to the untreated control cells (ROS/SRB), EA.hy926, 10 μM
Summary of the method: as §3

Row | Compound | IC50 [2] | IC50 [6] | solubility at 90 min [7] | solubility at 24 h [7] | IC50 [10] | Intracellular ROS, percentage compared to the untreated control cells (ROS/SRB), Caco‐2, 1 μM [12] | Intracellular ROS, percentage compared to the untreated control cells (ROS/SRB), Caco‐2, 10 μM [12] | IC50 [13] | IC50 [1] | FRAP [3] | IC50 [4] | IC50 [5] | activity at 1 µM [8] | activity at 10 µM [8] | IC50 [9] | activity at 1 µM [11] | activity at 10 µM [11] | activity at 1 µM [14] | activity at 10 µM [14]
1 | COCCCN1C(/C=C/c2cccnc2)=CC(=O)CC1c1cccnc1 (centres unmarked) [6 d, (E)‐1‐(3‐Methoxypropyl)‐2‐(pyridin‐3‐yl)‐6‐[2‐(pyridin‐3‐yl)vinyl]‐2,3‐dihydropyridin‐4(1H)‐one] | > 75 µM | > 75 µM | 1280 ± 61.2 µM (≈ 448 µg/mL) | 2980 ± 166 µM (≈ 1040 µg/mL) | > 75 µM | 90.8±6.3% | 89.9±3.4% | > 75 µM | > 75 µM | 0.00 Trolox equiv per μM | > 75 µM | > 75 µM | 83.4 ± 5.6% | 88.4 ± 4.1% | > 75 µM | 85.6 ± 8.9% | 95.7 ± 10% | 95.2 ± 5% | 98.3 ± 5.3%
2 | O=C(/C=C(O)/C=C/c1c[nH]c2ccccc12)/C=C/c1c[nH]c2ccccc12 [compound 3, (1E,4Z,6E)‐5‐Hydroxy‐1,7‐di(1H‐indol‐3‐yl)hepta‐1,4,6‐trien‐3‐one] | 10 ± 1.7 µM | 3.3 ± 0.3 µM | 19 ± 0.2 µM (≈ 6.73 µg/mL) | 11.1 ± 0.1 µM (≈ 3.93 µg/mL) | 2.1 ± 0.6 µM | 95.7±7.3% | 110.3±6.5^[b] % | 10.4 ± 1.5 µM | 11.7 ± 4.6 µM | 0.27 Trolox equiv per μM | 15.3 ± 6.6 µM | 11.5 ± 6.7 µM | 141 ± 21.3% | 125 ± 12% | 15.2 ± 5.9 µM | 129 ± 8% | 382 ± 34% | 111 ± 7.5% | 218 ± 20.3%
3 | O=C(/C=C(O)/C=C/c1ccc[nH]1)/C=C/c1ccc[nH]1 [compound 4, (1E,4Z,6E)‐5‐Hydroxy‐1,7‐di(1H‐pyrrol‐2‐yl)hepta‐1,4,6‐trien‐3‐one] | 8.2 ± 0.9 µM | 7.5 ± 1.6 µM | 84.8 ± 2.8 µM (≈ 21.6 µg/mL) | 74.2 ± 1.3 µM (≈ 18.9 µg/mL) | 9.7 ± 0.6 µM | 110.2±9.5^[b] % | 124.3±8.7^[c] % | 9.8 ± 1.5 µM | 8.3 ± 0.9 µM | 0.79 Trolox equiv per μM | 9.6 ± 0.5 µM | 8.9 ± 0.5 µM | 105 ± 6.3% | 121 ± 8.7% | 9 ± 2.2 µM | 75.6 ± 14.6% | 121 ± 26.1% | 295 ± 38.5% | 165 ± 18.9%
4 | COc1cc(/C=C/C(=O)CC(=O)/C=C/c2ccc(O)c(OC)c2)ccc1O [curcumin, reference compound] | 20.3 ± 4.1 µM | 28 ± 6.4 µM | 2.9 ± 0.3 µM (≈ 1.07 µg/mL) | 2.6 µM (≈ 0.958 µg/mL) | 33.1 ± 4.5 µM | 96.7±5.8% | 95.8±2.5% | 21.3 ± 4 µM | 20 ± 5.9 µM | 1.11 Trolox equiv per μM | 20.3 ± 1.1 µM | 23.4 ± 5.1 µM | 92.8 ± 5.8% | 90.2 ± 6.1% | 34.7 ± 10.5 µM | 95.9 ± 13.8% | 84.2 ± 8.1% | 99.9 ± 6.4% | 104 ± 7.6%

Further lines, with some results ahead:

Row | IC50 [2] | IC50 [6] | solubility at 90 min [7] | solubility at 24 h [7] | IC50 [10] | Intracellular ROS, percentage compared to the untreated control cells (ROS/SRB), Caco‐2, 1 μM [12] | Intracellular ROS, percentage compared to the untreated control cells (ROS/SRB), Caco‐2, 10 μM [12] | IC50 [13] | Compound | IC50 [1] | FRAP [3] | IC50 [4] | IC50 [5] | activity at 1 µM [8] | activity at 10 µM [8] | IC50 [9] | activity at 1 µM [11] | activity at 10 µM [11] | activity at 1 µM [14] | activity at 10 µM [14]
5 | > 75 µM | > 75 µM | 1470 ± 24 µM (≈ 494 µg/mL) | 4270 ± 332 µM (≈ 1430 µg/mL) | > 75 µM | 102.5±2.3% | 115.4±8.5% | > 75 µM | O=C(/C=C(/C=C/c1cccnc1)NCCCO)/C=C/c1cccnc1 [5 f, (1E,4Z,6E)‐5‐(3‐Hydroxypropylamino)‐1,7‐di(pyridin‐3‐yl)hepta‐1,4,6‐trien‐3‐one] | > 75 µM | 0.04 Trolox equiv per μM | > 75 µM | > 75 µM | 95.4 ± 1.7% | 96 ± 12.7% | > 75 µM | 84.8 ± 2.5% | 74.4 ± 3.2% | 88.7 ± 1.6% | 102 ± 1.6%
6 | > 75 µM | > 75 µM | 2460 ± 57.2 µM (≈ 826 µg/mL) | 5000 ± 137 µM (≈ 1680 µg/mL) | > 75 µM | 100.5±2.4% | – | > 75 µM | O=C1C=C(/C=C/c2cccnc2)N(CCCO)C(c2cccnc2)C1 (centres unmarked) [6 f, (E)‐1‐(3‐Hydroxypropyl)‐2‐(pyridin‐3‐yl)‐6‐[2‐(pyridin‐3‐yl)vinyl]‐2,3‐dihydropyridin‐4(1H)‐one] | > 75 µM | 0.00 Trolox equiv per μM | > 75 µM | > 75 µM | 111 ± 8.1% | 106 ± 4.1% | > 75 µM | 88.8 ± 10.4% | 106 ± 13.1% | 101 ± 1.3% | 106 ± 9.9%
